ChEMBL document CHEMBL1811805, “Molecular factors governing inhibition of arylimidamides against Leishmania: conservative computational modeling to improve chemotherapies” (Bioorg Med Chem, 2011)

Experiments:
[1] = test system: Leishmania amazonensis; assay: Antileishmanial activity against beta-lactamase transfected Leishmania amazonensis promastigotes infected in macrophages after 72 hrs by spectrophotometric analysis; format: functional, organism-based
Summary of the method: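 Macrophages plated and adhered overnight; infected with β-lactamase-transfected L. amazonensis promastigotes (MOI 5:1) overnight; compounds added for 72 hours at 34 °C; nitrocefin in lysis buffer added for 3 to 5 hours further; absorbance read at 490 nm. IC50 (μM) averaged with standard errors, n ≥ 3.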

[2] = test system: Leishmania donovani; assay: Antileishmanial activity against Leishmania donovani axenic amastigotes after 3 days by tetrazolium dye based spectrophotometric analysis at pH 5.5; format: functional, organism-based; conditions: 72 h
Summary of the method: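 Ld1s axenic amastigote-like L. donovani grown in potassium-based medium, pH 5.5, 37 °C; exposed to compounds for three days; tetrazolium dye added and read spectrophotometrically. IC50 (μM) averaged with standard errors, n ≥ 3.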

IC50 [1] | IC50 [2] | SMILES
0.3 µM | 1.3 µM | CNc1nc(C(=N)Nc2ccc(-c3ccc(-c4ccc(NC(=N)c5csc(NC)n5)cc4OC(C)C)o3)c(OC(C)C)c2)cs1
0.64 µM | 0.82 µM | CC(C)Oc1cc(NC(=N)c2ccc(N)cn2)ccc1-c1ccc(-c2ccc(NC(=N)c3ccc(N)cn3)cc2OC(C)C)o1
0.29 µM | 0.67 µM | Cc1cc(NC(=N)c2ccccn2)ccc1-c1ccc(-c2ccc(NC(=N)c3ccccn3)cc2C)o1
> 10 µM | > 50 µM | N=C(Nc1ccc(-c2ccc(-c3ccc(NC(=N)c4ccccn4)nc3)o2)cn1)c1ccccn1
> 10 µM | > 100 µM | N=C(Nc1cnc(-c2ccc(-c3cnc(NC(=N)c4ccccn4)cn3)o2)cn1)c1ccccn1
0.22 µM | > 100 µM | CC(=O)Nc1nc(C(=N)Nc2ccc(-c3ccc(-c4ccc(NC(=N)c5csc(NC(C)=O)n5)cc4OC(C)C)o3)c(OC(C)C)c2)cs1
4.7 µM | 41 µM | CC(=N)Nc1ccc(-c2ccc(-c3ccc(NC(C)=N)cc3OC3CCCC3)o2)c(OC2CCCC2)c1
0.96 µM | 1.5 µM | N=C(Nc1ccc(-c2ccc(-c3ccc(NC(=N)c4ccccn4)cc3O)o2)c(O)c1)c1ccccn1
2.1 µM | 28 µM | CC(C)N1CCC(Oc2cc(NC(=N)c3ccccn3)ccc2-c2ccc(-c3ccc(NC(=N)c4ccccn4)cc3OC3CCN(C(C)C)CC3)o2)CC1
0.21 µM | 1.5 µM | N=C(Nc1ccc(-c2ccc(-c3ccc(NC(=N)c4ncccn4)cc3OC3CCCC3)o2)c(OC2CCCC2)c1)c1ncccn1
1.4 µM | 4.2 µM | N=C(Nc1ccc(-c2ccc(-c3ccc(NC(=N)c4ccccn4)cc3F)o2)c(F)c1)c1ccccn1
0.11 µM | 1.7 µM | N=C(Nc1ccc(-c2cc(-c3ccccc3)c(-c3ccc(NC(=N)c4ccccn4)cc3)o2)cc1)c1ccccn1
> 10 µM | 23 µM | CC(C)COc1cc(NC(=N)c2c[nH]cn2)ccc1-c1ccc(-c2ccc(NC(=N)c3c[nH]cn3)cc2OCC(C)C)o1
> 10 µM | 5.1 µM | CC(C)CCOc1cc(NC(=N)c2ccccn2)ccc1-c1ccc(-c2ccc(NC(=N)c3ccccn3)cc2OCCC(C)C)o1
0.27 µM | 1.9 µM | CC(C)Oc1cc(NC(=N)c2ccc(N3CCCC3)cn2)ccc1-c1ccc(-c2ccc(NC(=N)c3ccc(N4CCCC4)cn3)cc2OC(C)C)o1
0.16 µM | 0.84 µM | Cc1ccc(C(=N)Nc2ccc(-c3ccc(-c4ccc(NC(=N)c5ccc(C)cn5)cc4C)o3)c(C)c2)nc1
0.095 µM | 1.1 µM | CC(C)COc1cc(NC(=N)c2ccccn2)ccc1-c1ccc(-c2ccc(NC(=N)c3ccccn3)cc2OCC(C)C)o1
0.62 µM | 1.2 µM | N=C(Nc1ccc(-c2ccc(-c3ccc(NC(=N)c4ccccn4)cc3Br)o2)c(Br)c1)c1ccccn1
0.51 µM | 4.5 µM | N=C(Nc1ccc(-c2ccc(-c3ccc(NC(=N)c4ccccn4)cc3OCc3ccccc3)o2)c(OCc2ccccc2)c1)c1ccccn1
0.045 µM | 0.68 µM | CC(C)Oc1cc(NC(=N)c2ccccn2)ccc1-c1ccc(-c2ccc(NC(=N)c3ccccn3)cc2OC(C)C)s1
> 10 µM | 28 µM | CC(C)Oc1cc(NC(=N)c2ccc(Br)cn2)ccc1-c1ccc(-c2ccc(NC(=N)c3ccc(Br)cn3)cc2OC(C)C)o1
5 µM | 31 µM | CC(C)Oc1cc(NC(=N)c2cn(C)cn2)ccc1-c1ccc(-c2ccc(NC(=N)c3cn(C)cn3)cc2OC(C)C)o1
5.5 µM | > 100 µM | COC(=O)[C@H](N)CCOc1cc(NC(=N)c2ccccn2)ccc1-c1ccc(-c2ccc(NC(=N)c3ccccn3)cc2OCC[C@H](N)C(=O)OC)s1
0.13 µM | 1 µM | COc1ccc(C(=N)Nc2ccc(-c3ccc(-c4ccc(NC(=N)c5ccc(OC)cn5)cc4OC(C)C)o3)c(OC(C)C)c2)nc1
> 10 µM | 5.6 µM | CC(C)Oc1cc(NC(=N)c2ccc(Cl)cn2)ccc1-c1ccc(-c2ccc(NC(=N)c3ccc(Cl)cn3)cc2OC(C)C)o1
3.7 µM | 20 µM | CC(C)Oc1cc(NC(=N)c2cnccn2)ccc1-c1ccc(-c2ccc(NC(=N)c3cnccn3)cc2OC(C)C)o1

Continued, compound first:

SMILES | IC50 [1] | IC50 [2]
N=C(Nc1ccc(-c2ccc(-c3ccc(NC(=N)c4ccccn4)cc3OC3CCCC3)o2)c(OC2CCCC2)c1)c1ccccn1 | 0.17 µM | 1.4 µM
CC(C)COc1cc(NC(=N)c2ccc(Br)cn2)ccc1-c1ccc(-c2ccc(NC(=N)c3ccc(Br)cn3)cc2OCC(C)C)o1 | > 10 µM | > 50 µM
CC(C)Oc1cc(NC(=N)c2csc(N)n2)ccc1-c1ccc(-c2ccc(NC(=N)c3csc(N)n3)cc2OC(C)C)o1 | 1.7 µM | 21 µM
CC(C)COc1cc(NC(=N)c2ncccn2)ccc1-c1ccc(-c2ccc(NC(=N)c3ncccn3)cc2OCC(C)C)o1 | 0.49 µM | 2.4 µM
CC(C)Oc1cc(NC(=N)c2ccc(F)cn2)ccc1-c1ccc(-c2ccc(NC(=N)c3ccc(F)cn3)cc2OC(C)C)o1 | 0.59 µM | 2.5 µM
N=C(Nc1ccc(-c2ccc(-c3ccc(NC(=N)c4ccccn4)cc3)o2)cc1)c1ccccn1 | 0.53 µM | 1.6 µM
CC(C)CCOc1cc(NC(=N)c2ncccn2)ccc1-c1ccc(-c2ccc(NC(=N)c3ncccn3)cc2OCCC(C)C)o1 | 0.32 µM | 7.9 µM
CC(C)Oc1cc(NC(=N)c2ccc[nH]2)ccc1-c1ccc(-c2ccc(NC(=N)c3ccc[nH]3)cc2OC(C)C)o1 | 0.9 µM | 16 µM
N=C(Nc1ccc(-c2ccc(-c3ccc(NC(=N)c4cnccn4)cc3)o2)cc1)c1cnccn1 | > 10 µM | > 100 µM
COc1cc(NC(=N)c2ccccn2)ccc1-c1ccc(-c2ccc(NC(=N)c3ccccn3)cc2OC)o1 | 0.37 µM | 0.53 µM
COc1cccc(C(=N)Nc2ccc(-c3ccc(-c4ccc(NC(=N)c5cccc(OC)n5)cc4OC(C)C)o3)c(OC(C)C)c2)n1 | 2.7 µM | 4.5 µM
N=C(Nc1ccc(-c2ccc(-c3ccc(NC(=N)c4c[nH]cn4)cc3OC3CCCC3)o2)c(OC2CCCC2)c1)c1c[nH]cn1 | > 10 µM | 14 µM
CC(C)Oc1cc(NC(=N)c2cccnn2)ccc1-c1ccc(-c2ccc(NC(=N)c3cccnn3)cc2OC(C)C)o1 | 1.1 µM | 1.1 µM
N/C(=N\c1ccc(-c2ccc(-c3ccc(/N=C(\N)c4ccccn4)cc3OC3CCNCC3)o2)c(OC2CCNCC2)c1)c1ccccn1 | > 10 µM | 59 µM
CC(C)Oc1cc(NC(=N)c2ncc[nH]2)ccc1-c1ccc(-c2ccc(NC(=N)c3ncc[nH]3)cc2OC(C)C)o1 | 0.37 µM | 1 µM
CC(C)Oc1cc(NC(=N)c2ccn(C)n2)ccc1-c1ccc(-c2ccc(NC(=N)c3ccn(C)n3)cc2OC(C)C)o1 | 0.74 µM | 5.8 µM
N=C(Nc1ccc(-c2ccc(-c3ccc(NC(=N)c4ccc(Cl)cn4)cc3OC3CCCC3)o2)c(OC2CCCC2)c1)c1ccc(Cl)cn1 | > 10 µM | > 100 µM
N=C(Nc1ccc(-c2ccc(-c3ccc(NC(=N)c4ccccn4)cc3Cl)o2)c(Cl)c1)c1ccccn1 | 0.56 µM | 2 µM
CC(C)(C)CCOc1cc(NC(=N)c2ccccn2)ccc1-c1ccc(-c2ccc(NC(=N)c3ccccn3)cc2OCCC(C)(C)C)o1 | > 10 µM | 28 µM
N=C(Nc1ccc(-c2ccc(-c3ccc(NC(=N)c4ccccn4)cc3OCC(F)(F)F)o2)c(OCC(F)(F)F)c1)c1ccccn1 | 0.25 µM | 1.1 µM
N=C(Nc1ccc(-c2ccc(-c3ccc(NC(=N)c4ccc(Br)cn4)cc3OC3CCCC3)o2)c(OC2CCCC2)c1)c1ccc(Br)cn1 | > 10 µM | > 100 µM
CC(=O)N(C)c1nc(C(=N)Nc2ccc(-c3ccc(-c4ccc(NC(=N)c5csc(N(C)C(C)=O)n5)cc4OC(C)C)o3)c(OC(C)C)c2)cs1 | 0.81 µM | 3.6 µM
Cc1cccc(C(=N)Nc2ccc(-c3ccc(-c4ccc(NC(=N)c5cccc(C)n5)cc4C)o3)c(C)c2)n1 | 3.1 µM | > 50 µM
Cc1nc(C(=N)Nc2ccc(-c3ccc(-c4ccc(NC(=N)c5csc(C)n5)cc4OC(C)C)o3)c(OC(C)C)c2)cs1 | 0.17 µM | 1.4 µM
Cc1c(-c2ccc(NC(=N)c3ccccn3)cc2)oc(-c2ccc(NC(=N)c3ccccn3)cc2)c1C | 0.11 µM | 0.37 µM
CC(C)Oc1cc(NC(=N)c2ncccn2)ccc1-c1ccc(-c2ccc(NC(=N)c3ncccn3)cc2OC(C)C)o1 | 0.7 µM | 0.55 µM
N=C(Nc1ncc(-c2ccc(-c3cnc(NC(=N)c4ccccn4)nc3)o2)cn1)c1ccccn1 | > 10 µM | > 100 µM
